Each block holds one compound with its values, some of them ahead of it.
Tests used:
[1] = tested on: bleomycin-induced dermal fibrosis; details: mice, 14 days of IP dosing, 100 mg/kg bid; cited from earlier work
[2] = tested on: bleomycin-induced dermal fibrosis; assay: Bleomycin-induced dermal fibrosis in mice; type: in vivo; details: PO 50 mg/kg qd, 14 days, vs bleomycin treatment alone
In short: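 Three groups of mice (n=8) were treated daily for 14 days. Controls received intracutaneous PBS. The bleomycin group received intracutaneous bleomycin with concurrent oral gavage of vehicle. The treated group received intracutaneous bleomycin with concurrent oral gavage of test compound at 50 mg/kg. Read-outs were dermal thickness and hydroxyproline content, each compared with bleomycin alone.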

[3] = tested on: Rho/MRTF/SRF pathway (SRE.L promoter luciferase reporter); assay: Inhibition of Gα12-stimulated SRE.Luciferase activity in HEK293T cells; type: cell-based
In short: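 HEK293T cells were transfected with a luciferase reporter driven by the MRTF-selective SRE.L promoter. Reporter activity was Gα12-stimulated, and inhibition of luciferase signal by test compound was measured. Values are means of n ≥ 3.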

[4] = tested on: ACTA2 expression; assay: ACTA2 mRNA expression; type: cell-based; details: Homo sapiens, Fibroblast, 24 h, read-out: ACTA2 (%ctrl), inhibition of ACTA2 expression (percent control), TGF-β-stimulated human dermal fibroblasts, 10 μM, 24 hrs, mean of n=3
[5] = Stability to incubation with mouse liver microsomes; type: in vitro ADME; details: relative to 1
[6] = tested on: conjunctival fibrosis (scar tissue formation); details: preclinical model of conjunctival fibrosis; ref 18 (Yu-Wai-Man et al); cited from earlier work

SMILES: O=C(Nc1ccc(Cl)cc1)C1CCCN(C(=O)c2cccc(-c3ccco3)c2)C1 (centres unmarked) [Cmpd 1]
Effect on development of bleomycin-induced dermal fibrosis [1]: can attenuate the development of bleomycin-induced dermal fibrosis

SMILES: O=C(Nc1ccc(Cl)cc1)C1CN(C(=O)c2cccc(-c3ccncc3)c2)CC(F)(F)C1 (centres unmarked) [Cmpd 8f]
Reduction of bleomycin-induced increase in dermal thickness [2]: −55%
Reduction of bleomycin-induced increase in hydroxyproline content [2]: −62%

SMILES: C=C1CC(C(=O)Nc2ccc(Cl)cc2)CN(C(=O)c2cccc(-c3ccco3)c2)C1 (centres unmarked) [Cmpd 23]
Improvement of SRE.L potency ([3]; relative to 5-carbonyl/parent series): ~10 fold

SMILES: CN(C(=O)C1CCCN(C(=O)c2cccc(-c3ccco3)c2)C1)c1ccc(Cl)cc1 (centres unmarked) [Cmpd 26]
Reduction of SRE.L activity ([3]; relative to 1): 10 fold

Lengthening of half-time in MLM (factor) [5]: three
SMILES: O=C(Nc1ccc(Cl)cc1)C1CN(C(=O)c2cccc(-c3ccco3)c2)CC(F)(F)C1 (centres unmarked) [Cmpd 8a]
mrna remaining at 10 µM [4]: 9%
Effect on scar tissue formation [6]: prevent scar tissue formation

From paper PMC5395305 (Bioorganic & medicinal chemistry letters, 2017)
